According to ChEMBL document CHEMBL1154555, “Antifungal and larvicidal compounds from the root bark of Cordia alliodora” (2000):
≈ marks a conversion by molar mass, not a printed value.

Key:
Cladosporium cucumerinum [1] = test: Antimicrobial activity against Cladosporium cucumerinum assessed as drug level causing growth inhibition on silica gel TLC plate after 2-3 days
Aedes aegypti = test: Larvicidal activity against Aedes aegypti assessed as drug level required to kill instar II larvae after 24 hrs; assay type: functional
Method in brief: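 Geometric dilutions were made from 5 mg/mL DMSO stocks and added to tubes holding about 20 instar II A. aegypti larvae in tap water, to a final volume of 10 mL. Tubes were kept in darkness at 26-28 °C for 24 h. Larval lethality was scored under lab light, in duplicate.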

Candida albicans [2] = test: Antimicrobial activity against sCandida albicans assessed as drug level causing growth inhibition on silica gel TLC plate after 24 hrs; assay type: functional
Method in brief: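 Agar overlay bioautography: 10 µL of geometric dilutions from 5 mg/mL stocks were spotted on Si gel 60 F254 glass TLC plates. Plates were developed in petroleum ether-EtOAc (1:1) and dried, then overlaid with about 1 mm of molten malt agar carrying about 107 yeast cells/mL. Plates were incubated overnight at 30 °C, moist, then sprayed with MTT (2.5 mg/mL). The read-out was the minimal amount (µg) giving clear spots on purple, with a nystatin reference.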

Cladosporium cucumerinum [3] = test: Antimicrobial activity against Cladosporium cucumerinum after 24 hrs by agar dilution method; assay type: functional
Method in brief: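 Geometric dilutions were made in DMSO from 3 mg/mL DMSO stocks and added to Sabouraud agar in sealed 24-well plates, with final DMSO ≤2%. A distilled-water suspension of C. cucumerinum was spread over the agar and incubated 24 h at 30 °C. The read-out was MIC (µg/mL), the average of duplicates, with no-compound growth controls and a nystatin reference.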

Candida albicans [4] = test: Antimicrobial activity against Candida albicans after 24 hrs by agar dilution method; assay type: functional, organism-based

With `CC(C)=CCCC(C)(O)/C=C\c1cc(O)ccc1O` (stereo not drawn) the Activity (Cladosporium cucumerinum [1]) was 5 µg, the Activity (Aedes aegypti) was over 50 µg/mL and the Activity (Candida albicans [2]) was over 50 µg. The MIC (Cladosporium cucumerinum [3]) was 15 µg/mL (≈ 57.2 µM).
NYSTATIN showed an MIC (Candida albicans [4]) of 1 µg/mL, an Activity (Candida albicans [2]) of 0.1 µg and an MIC (Cladosporium cucumerinum [3]) of 1 µg/mL.
`CC1=CC(=O)c2c(O)cccc2C1=O` [PLUMBAGIN] was tested, and the Activity (Aedes aegypti) was 3 µg/mL.
`C/C=C\c1cc(OC)c(OC)cc1OC` [CIS-ASARONE] gave an Activity (Aedes aegypti) of 25 µg/mL.
Work on `COC(=O)CCc1cc(OC)c(OC)cc1OC` yielded an Activity (Cladosporium cucumerinum [1]) of 5 µg, an Activity (Aedes aegypti) of 12.5 µg/mL and an Activity (Candida albicans [2]) of over 50 µg. The MIC (Cladosporium cucumerinum [3]) was 15 µg/mL (≈ 59 µM).
